Results on six compounds are retold here after ChEMBL document CHEMBL3425414, “Synthesis of a New Peptide-Coumarin Conjugate: A Potential Agent against Cryptococcosis” (ACS Med Chem Lett, 2015).

≈ marks a conversion by molar mass, not a printed value. Calls of active or inactive are those of the source. The rule behind the calls is not given here. Peptide text beside a SMILES is read from it. * marks the point of attachment. X1 = CCN(CC)c1ccc2cc(-n3cc(CCC(=O)*)nn3)c(=O)oc2c1; Pent4ynoyl = C#CCCC(=O)*

In series [1] the test system is Cryptococcus gattii species complex. The experiment in a line: Antifungal activity against Cryptococcus gattii ICB 181 after 72 hrs by microdilution method. It counts as functional, Cryptococcus bacillisporus. Particulars: ICB 181, 72 h. The method in brief: (§1)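 Broth microdilution susceptibility per CLSI M27-A3; MIC reported in […]. Panel includes C. gattii strains (one fluconazole-resistant, L27/01F) and C. neoformans ATCC strains; fluconazole run as reference drug.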

Series [2] has the same test system. The series is described as follows: Antifungal activity against Cryptococcus gattii L135/03 after 72 hrs by microdilution method. It counts as functional, Cryptococcus bacillisporus. Particulars: L135/03, 72 h. A digest of the protocol:
as §1
(Dilution methods test growth across graded concentrations, often in twofold steps.)

Series [3] shares this test system. The experiment in a line: Antifungal activity against Cryptococcus gattii 196L/03 after 72 hrs by microdilution method. Type of series: functional, Cryptococcus bacillisporus. Particulars: 196L/03, 72 h. A digest of the protocol: as §1
Series [4] shares this test system. The experiment in a line: Antifungal activity against Cryptococcus gattii 547/OTT after 72 hrs by microdilution method. Type of series: functional, Cryptococcus bacillisporus. A digest of the protocol:
as §1

For series [5], the system named is Cryptococcus bacillisporus. The series is described as follows: Antifungal activity against Cryptococcus gattii ATCC 32608 after 72 hrs by microdilution method. It counts as functional. Particulars: ATCC 32608, 72 h. A digest of the protocol: as §1
Series [6] relates to Cryptococcus gattii species complex. The series is described as follows: Antifungal activity against Cryptococcus gattii 1913ER after 72 hrs by microdilution method. It counts as functional, Cryptococcus bacillisporus. The method in brief: as §1
Series [7] has the same test system. The series is described as follows: Antifungal activity against Cryptococcus gattii L27/01 after 72 hrs by microdilution method. Type of series: functional, Cryptococcus bacillisporus. Particulars: L27/01, 72 h. A digest of the protocol: as §1
For series [8] the test system is unchanged. The experiment in a line: Antifungal activity against Cryptococcus gattii L28/02 after 72 hrs by microdilution method. It counts as functional, Cryptococcus bacillisporus. Particulars: L28/02, 72 h. A digest of the protocol: as §1
Series [9] has the same test system. The series is described as follows: Antifungal activity against Cryptococcus gattii LMM 818 after 72 hrs by microdilution method. It counts as functional, Cryptococcus bacillisporus. Particulars: LMM 818, 72 h. A digest of the protocol: as §1
The test system is the same in series [10]. The series is described as follows: Antifungal activity against Cryptococcus gattii L24/01 after 72 hrs by microdilution method. Particulars: L24/01, 72 h. Type of series: functional, Cryptococcus bacillisporus. The method in brief: as §1
Series [11] has the same test system. The series is described as follows: Antifungal activity against Cryptococcus gattii 23/10993 after 72 hrs by microdilution method. Particulars: 23/10993, 72 h. Type of series: functional, Cryptococcus bacillisporus. A digest of the protocol:
as §1

Series [12] has the same test system. The series is described as follows: Antifungal activity against Cryptococcus gattii 29/10893 after 72 hrs by microdilution method. Type of series: functional, Cryptococcus bacillisporus. Particulars: 29/10893, 72 h. The method in brief: as §1
Series [13] shares this test system. The series is described as follows: Antifungal activity against fluconazole-resistant Cryptococcus gattii L27/01F after 72 hrs by microdilution method. Type of series: functional, Cryptococcus bacillisporus. A digest of the protocol: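 Broth microdilution susceptibility test following the CLSI M27-A3 standard; the MIC is reported in […]. Fluconazole is run in parallel as the reference drug across the C. gattii and C. neoformans strain panel.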

In series [14] the test system is Cryptococcus neoformans. The experiment in a line: Antifungal activity against Cryptococcus neoformans ATCC 96806 after 72 hrs by microdilution method. Type of series: functional. Particulars: ATCC 96806, 72 h. The method in brief:
as §1

The subject of series [15] is Cryptococcus neoformans. The experiment in a line: Antifungal activity against Cryptococcus neoformans ATCC 62066 after 72 hrs by microdilution method. It counts as functional. Particulars: ATCC 62066, 72 h. The method in brief:
as §1

Series [16] deals with Cryptococcus neoformans. The series is described as follows: Antifungal activity against Cryptococcus neoformans ATCC 24067 after 72 hrs by microdilution method. It counts as functional. Particulars: ATCC 24067, 72 h. The method in brief: as §1
Series [17] relates to Cryptococcus neoformans. The series is described as follows: Antifungal activity against Cryptococcus neoformans ATCC 28957 after 72 hrs by microdilution method. It counts as functional. Particulars: ATCC 28957, 72 h. The method in brief: as §1
The test system of a further series is Cryptococcus gattii. The experiment in a line: Antifungal activity against Cryptococcus gattii ATCC 24065 after 72 hrs by microdilution method. Particulars: ATCC 24065, 72 h.
The test system of series [18] is Cryptococcus bacillisporus. The series is described as follows: Induction of reactive oxygen species formation in Cryptococcus gattii ATCC 32608 at MIC after 0.5 to 1 hr by dichlorofluorescein diacetate probe-based fluorometric assay relative to control. It counts as functional, organism-based. The method in brief: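 Endogenous ROS in C. gattii ATCC 32608 cells treated at the compound's MIC, measured fluorometrically (signal proportional to ROS accumulation); untreated cells and compound alone measured for baseline; group differences tested statistically.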

A short description of series [19]: Induction of reactive oxygen species formation after 0.5 to 1 hr by dichlorofluorescein diacetate probe-based fluorometric assay. Type of series: physicochemical.

With `OC(Cn1cncn1)(Cn1cncn1)c1ccc(F)cc1F` [FLUCONAZOLE], the minimal inhibitory concentration (MIC) in series [1] was determined as 50 µM (≈ 15.3 µg/mL); in series [2], 50 µM (≈ 15.3 µg/mL); in series [3], 100 µM (≈ 30.6 µg/mL); in series [4], 100 µM (≈ 30.6 µg/mL); in series [5], 50 µM (≈ 15.3 µg/mL); in series [6], 50 µM (≈ 15.3 µg/mL). For the same compound, the minimal inhibitory concentration (MIC) is 100 µM (≈ 30.6 µg/mL) in [7]; 100 µM (≈ 30.6 µg/mL) in series [8]; 100 µM (≈ 30.6 µg/mL) in [9]; 50 µM (≈ 15.3 µg/mL) in series [10]; 50 µM (≈ 15.3 µg/mL) in series [11]; 30 µM (≈ 9.19 µg/mL) in series [12]. In addition, the MIC came to 420 µM (≈ 129 µg/mL) in [13]; 150 µM (≈ 45.9 µg/mL) in the series with Cryptococcus neoformans [14]; 30 µM (≈ 9.19 µg/mL) against Cryptococcus neoformans [15]; 20 µM (≈ 6.13 µg/mL) with Cryptococcus neoformans [16]; 3 µM (≈ 0.919 µg/mL) against Cryptococcus neoformans [17]; 10 µM (≈ 3.06 µg/mL) with Cryptococcus gattii.
As for `CCN(CC)c1ccc2cc(-n3cc(CCC(=O)N[C@@H](CCCNC(=N)N)C(=O)N[C@@H](C)C(=O)N[C@@H](CCCCN)C(=O)N[C@@H](CCCNC(=N)N)C(=O)N[C@@H](CCCNC(=N)N)C(=O)N[C@@H](CCSC)C(=O)N[C@@H](CCC(N)=O)C(=O)N[C@@H](Cc4ccc(O)cc4)C(N)=O)nn3)c(=O)oc2c1` (X1-RAKRRMQY-NH2), the minimum inhibitory concentration (MIC) in series [1] worked out at 90 µM (≈ 130 µg/mL); in series [2], 40 µM (≈ 57.8 µg/mL); in series [3] it was 40 µM (≈ 57.8 µg/mL); in series [4], 40 µM (≈ 57.8 µg/mL); in series [5], 90 µM (≈ 130 µg/mL); in [6] it was 180 µM (≈ 260 µg/mL). The minimal inhibitory concentration (MIC) in series [7] was 40 µM (≈ 57.8 µg/mL); in series [8], 90 µM (≈ 130 µg/mL); in [9] it was 180 µM (≈ 260 µg/mL); in [10], 90 µM (≈ 130 µg/mL); in series [11], 180 µM (≈ 260 µg/mL); in series [12], 90 µM (≈ 130 µg/mL). The MIC came to 90 µM (≈ 130 µg/mL) in series [13]; 90 µM (≈ 130 µg/mL) against Cryptococcus neoformans [14]; 90 µM (≈ 130 µg/mL) in the series with Cryptococcus neoformans [15]; 90 µM (≈ 130 µg/mL) in the series with Cryptococcus neoformans [16]; 90 µM (≈ 130 µg/mL) with Cryptococcus neoformans [17]; 180 µM (≈ 260 µg/mL) with Cryptococcus gattii. Also, the outcome in [18] was Active. Besides, the Activity result in series [19] is recorded as “Not Active”.
As to `CCN(CC)c1ccc2cc(-n3cc(CCCO)nn3)c(=O)oc2c1`, the minimum inhibitory concentration (MIC) in series [1], in series [2], in [3], in series [4], in series [5] and in [6] was greater than 750 µM in each case. For the same compound, the MIC in series [7], in series [8], in series [9], in series [10], in series [11] and in series [12] was greater than 750 µM throughout. In addition, the MIC (in series [13]; in the series on Cryptococcus neoformans [14]; with Cryptococcus neoformans [15]; against Cryptococcus neoformans [16]; in the series on Cryptococcus neoformans [17]; against Cryptococcus gattii) was greater than 750 µM throughout. The result in series [18] was Active.
With `C#CCCC(=O)N[C@@H](CCCNC(=N)N)C(=O)N[C@@H](C)C(=O)N[C@@H](CCCCN)C(=O)N[C@@H](CCCNC(=N)N)C(=O)N[C@@H](CCCNC(=N)N)C(=O)N[C@@H](CCSC)C(=O)N[C@@H](CCC(N)=O)C(=O)N[C@@H](Cc1ccc(O)cc1)C(N)=O` (Pent4ynoyl-RAKRRMQY-NH2), the minimum inhibitory concentration (MIC) in series [1], in [2], in series [3], in [4], in series [5] and in series [6] was greater than 220 µM in each case. Moreover, the minimal inhibitory concentration (MIC) in series [7], in series [8], in series [9], in series [10], in [11] and in series [12] was greater than 220 µM throughout. The minimum inhibitory concentration (MIC) (in series [13]; against Cryptococcus neoformans [14]; against Cryptococcus neoformans [15]; in the series with Cryptococcus neoformans [16]; against Cryptococcus neoformans [17]; against Cryptococcus gattii) was greater than 220 µM throughout.
`CCN(CC)c1ccc2cc(N=[N+]=[N-])c(=O)oc2c1`: the MIC in [1], in series [2], in series [3], in series [4], in [5] and in series [6] was greater than 990 µM each time. Further, the MIC in series [7], in series [8], in series [9], in series [10], in series [11] and in series [12] was greater than 990 µM each time. In addition, the minimum inhibitory concentration (MIC) (in series [13]; in the series with Cryptococcus neoformans [14]; with Cryptococcus neoformans [15]; against Cryptococcus neoformans [16]; with Cryptococcus neoformans [17]; against Cryptococcus gattii) was greater than 990 µM each time.
Take H-RAKRRMQY-NH2: the minimal inhibitory concentration (MIC) in series [1], in series [2], in series [3], in series [4], in series [5] and in series [6] was greater than 230 µM throughout. Also, the MIC in series [7], in [8], in series [9], in series [10], in series [11] and in series [12] was greater than 230 µM throughout. Also, the minimal inhibitory concentration (MIC) (in series [13]; against Cryptococcus neoformans [14]; in the series with Cryptococcus neoformans [15]; against Cryptococcus neoformans [16]; against Cryptococcus neoformans [17]; against Cryptococcus gattii) was greater than 230 µM throughout.

A word on the MIC: it is the least concentration at which growth counts as inhibited.
